G6PDH counter: L. mesenteroides G6PDH inhibition counter-screen; AID 1020; Purified L. mesenteroides G6PDH, diaphorase/resazurin coupled fluorescence, 45 min; 200,000 tested, 0.12% active; inhibition, % at 5 µM
Redox H2O2 prof: compounds producing H2O2 with reducing agent – biochemical, NIH compound library profiling, artefact control for MLSCN library redox annotation, primary screen; DTT-dependent redox cycling H2O2, phenol red/HRP absorbance; 100% = 100 µM peroxide control, 0% = buffer; activation, % at 10 µM; 200,000 tested, 0.03% active;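 active = activation of at least 50% relative to the plate's high and low controls in the primary single-dose screen; inactive = activation below 50%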;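 also: compound incubated with DTT at 0.8 mM final as the reducing agent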
Lmaj promast: Leishmania major promastigote growth inhibition; inhibition, % at 10 µM; 200,000 tested, 9% active; Leishmania major promastigotes, resazurin fluorescence viability;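 also: promastigotes grown with compound for 44 hours at 28 °C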
Diaph inh CS: inhibits diaphorase or chemically oxidizes, flagging diaphorase assay artifacts | diaphorase resazurin-to-resorufin fluorescence, NADH, 16 min; bacterial (C. kluyveri) enzyme, not human | inhibition, % at 20 µM | 190,000 tested, 0.69% active;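 active = primary screen inhibition at 20 µM above a set limit, cut at about 50% in these data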
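Assay system: diaphorase enzyme from Clostridium kluyveri. Quantity: enzyme working solution with 0.14 U/mL diaphorase. Schedule: reaction incubation of 16 min at room temperature. Technique: resorufin fluorescence, excitation 544 nm, emission 590 nm. Controls: No-NADH positive control and DMSO neutral control.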
PfGluPho inh: PfG6PD (Plasmodium falciparum) enzyme inhibition; PfGluPho enzyme, NADPH resazurin-diaphorase fluorescence; inhibition, % at 20 µM; 350,000 tested, 0.78% active; AID 504690;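 active = inhibition reaching at least a set limit at 20 µM in the primary screen, cut at about 59% in these data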
Diaphorase act: activates diaphorase or chemically reduces, flagging diaphorase assay artifacts; Diaphorase/resazurin coupled assay, resorufin fluorescence, 16 min; stronger effect = higher value; 1 = vehicle wells, 0 = NADH-free wells; activation factor at 20 µM; 190,000 tested, 0.005% active; AID 1229;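 active = diaphorase activity raised at least twofold by the compound at 20 µM; inactive = activation factor below 2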
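Material: purified diaphorase enzyme from Clostridium kluyveri; Also added: 0.114 mM NADH and 0.1 mM resazurin, final amounts; Doses: single compound dose of 20 µM, 1% DMSO final; Times: 16 min enzyme reaction, ambient temperature; Detection: resorufin fluorescence, excitation 544 nm, emission 590 nm; Measure: increased resorufin signal from activators or reducing compounds.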
DTT redox conf: confirmation of DTT-dependent redox cycling H2O2 generators | shares compounds with Redox H2O2 prof | 60 tested, 40% active | phenol red-HRP absorbance | EC50, µM | AID 1234;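 active = EC50 under a set limit for hydrogen peroxide production with the reducing agent DTT present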
Lmaj promast 1uM: blocks Leishmania major promastigote growth at 1 uM, repeat screen. AID 1258. inhibition, % at 1 µM. shares compounds with Lmaj promast. L. major promastigote growth, resazurin fluorescence, 48 h. 1,100 tested, 13% active;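 active = inhibition above about 50% in both repeat tests, limit read from the data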
PfGluPho conf: PfG6PD inhibition, single-dose confirmed; recombinant PfGluPho, NADPH-diaphorase-resazurin fluorescence; inhibition, % at 20 µM; AID 504753; 2,400 tested, 34% active; shares compounds with PfGluPho inh;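 active = inhibition of at least 50% at 20 µM in any single replicate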
Diaph ctr 10uM: inhibits diaphorase or oxidizes, flagging false PfG6PD hits; shares compounds with PfGluPho inh; diaphorase-coupled resazurin reduction, fluorescence, NADPH 10 uM; inhibition, % at 20 µM; 820 tested, 39% active; AID 504862;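 active = average inhibition reaching 50% or more with the compound at 20 µM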;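 also: resorufin red fluorescence formed as diaphorase reduces resazurin using NADPH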
Diaphorase 30uM: diaphorase inhibition or oxidation at 30 uM NADPH | shares compounds with PfGluPho inh | Diaphorase/resazurin coupled assay, resorufin fluorescence | inhibition, % at 20 µM | 820 tested, 29% active | AID 504863;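 active = inhibition averaging 50% or more, tested at 20 µM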
A number is an active result; 0 = inactive; - = no result shown. The sample as a whole holds a higher share of hits than the screen did. Rule as the data show it, unless noted: active = inhibition above about 50%; inactive = the rest.

SMILES	G6PDH counter	Redox H2O2 prof	Lmaj promast	Diaph inh CS	PfGluPho inh	Diaphorase act	DTT redox conf	others
O=C(COC(=O)c1ccccc1OCc1ccccc1Cl)NC1CC1	0	88	0	0	0	0	0
Cc1nnc(SCC(=O)Nc2ccc(S(N)(=O)=O)cc2)n(N)c1=O	-	-	-	-	0	-	-
Cc1cccc(OCC(=O)NCC(=O)N/N=C/c2ccccc2)c1	-	-	-	-	69	-	-	PfGluPho conf=50;Diaph ctr 10uM=0;Diaphorase 30uM=0
C[C@H](CO)N1C[C@H](C)[C@@H](CN(C)C(=O)Nc2ccc3c(c2)OCO3)Oc2c(NC(=O)Nc3ccc4c(c3)OCO4)cccc2C1=O	-	-	-	-	0	-	-
CCOC(=O)c1c2c(n(C)c1COC)C(=O)C(=O)c1ccc(Br)cc1-2	-	343	100	-	-	-	0
O=C(c1ccccc1Cl)N1CCC(N2CCC(C(=O)N3CCCC3)CC2)CC1	-	-	-	-	0	-	-
Cc1ccc(/C=C/C(=O)N2CCc3ccccc32)o1	0	0	0	0	85	0	-	PfGluPho conf=0
O=C1C=C(N(CCO)Cc2ccccc2)c2ccccc2C1=O	54	129	96	0	71	0	3.1	Lmaj promast 1uM=0;PfGluPho conf=0
Cc1ccc(S(=O)(=O)/N=C2/C=C(Sc3ncn[nH]3)C(=O)c3ccccc32)c(C)c1	0	83	99	69	-	0	13
Cc1cccc(N2C(=O)/C(=C\c3ccc(OC(F)F)cc3)c3ccccc3C2=O)c1	0	0	0	0	0	0	-
NC(=O)C1CCN(C2=C(Cl)C(=O)c3ccccc3C2=O)CC1	60	356	99	0	74	0	0	PfGluPho conf=0
CCCc1nc2c(=O)n(C)c(=O)nc-2n(C)n1	56	128	101	0	109	0	1.5	Lmaj promast 1uM=94;PfGluPho conf=103;Diaph ctr 10uM=98;Diaphorase 30uM=100
COc1cc(/C=C/C(=O)O)cc(S(=O)(=O)NCCCC(=O)O)c1OC	0	0	0	0	0	0	-
CCCCn1c(NS(=O)(=O)c2ccc(C)cc2)c(S(=O)(=O)c2ccccc2)c2nc3ccccc3nc21	0	97	0	0	0	0	0
CCOC(=O)C1(CCCc2ccccc2)CCN(C(=O)CN2C(=O)CSC2=O)CC1	0	0	0	0	0	0	-
COc1ccc(C)cc1Nc1n[n+](-c2ccccc2)c(-c2cc(OC)c(OC)cc2Br)s1	-	-	-	-	0	-	-
COC(=O)c1ccc2cn[nH]c2c1	-	-	-	-	0	-	-
Cc1ccc(C)c(S(=O)(=O)Nc2cc(SCC(=O)O)c(O)c3ccccc23)c1	0	101	100	0	104	0	0
COc1cc2c(cc1OC)C(c1ccc(-c3ccccc3Cl)o1)=NCC2	0	0	68.1	0	0	0	-	Lmaj promast 1uM=0
C=CCn1c(Cc2ccc(OC)cc2)nnc1SCC(=O)NCCc1ccccc1	0	109	0	0	0	0	0
O=C1C(Nc2ccccc2)=C/C(=N/S(=O)(=O)c2cccs2)c2ccccc21	0	102	101	0	110	0	0	PfGluPho conf=92;Diaph ctr 10uM=78;Diaphorase 30uM=80
COc1ccccc1CCNC(=O)/C(=C/c1cccnc1)NC(=O)c1ccccc1	0	0	0	0	0	0	-
COc1cccc(NC(=O)C(OC(=O)c2ccc([N+](=O)[O-])o2)c2ccccc2)c1 (stereo not given)	0	92	0	0	0	0	0
Cc1ccc(-c2[nH]nc(N)c2N=Nc2ccccc2C)cc1	0	0	99.8	0	0	0	-	Lmaj promast 1uM=0
O=C(COC(=O)c1ccc([N+](=O)[O-])s1)Nc1ncc(C(F)(F)F)cc1Cl	0	86	0	0	0	0	0
SMILES	G6PDH counter	Redox H2O2 prof	Lmaj promast	Diaph inh CS	PfGluPho inh	Diaphorase act	DTT redox conf	others
CCOC(=O)c1cc(C)n(CCc2ccccc2)c1C	0	0	0	0	0	0	-
N/N=c1\sc2ccccc2n1-c1ccccc1	0	0	0	0	0	0	-
O=S(=O)(c1ccccc1)N1CCN(Cc2cccc(Br)c2)CC1	-	-	-	-	0	-	-
CN1CCN(c2ccc(S(=O)(=O)N3CCCCC3)cc2NC(=O)c2ccc(C#N)cc2)CC1	0	0	0	0	0	0	-
Cc1ccc(OCC(O)Cn2c(=N)n(CCN3CCOCC3)c3ccccc32)cc1 (stereo not given)	0	0	0	0	0	0	-
CCOC(=O)c1cc2c(c(CCO)n1)[C@@H](CCO)N(S(=O)(=O)C(C)(C)C)C2	-	-	-	-	0	-	-
CC(C)c1ccc(S(=O)(=O)/N=C2/C=C(Sc3ncn[nH]3)C(=O)c3ccccc32)cc1	0	93	99	0	104	0	13
COc1ccc(CN2CCN(c3ccccc3OC)CC2)cc1OC	-	-	-	-	0	-	-
Cc1onc(-c2ccccc2)c1C(=O)OCC(=O)N(C)c1ccccc1	-	-	-	-	0	-	-
COc1ccccc1N1CCN(C(=O)C2CCC(CNS(=O)(=O)c3ccc(NC(C)=O)cc3)CC2)CC1 (stereo not given)	-	-	-	-	0	-	-
Nc1cc2nsnc2cc1Br	58	362	0	0	99	0	0
CSC(=S)NCc1cccnc1	0	0	81.3	0	0	0	-	Lmaj promast 1uM=0
CCC(=O)N1CCc2cc(S(=O)(=O)N3CCN(c4ccccc4Cl)CC3)ccc21	-	-	-	-	0	-	-
Cc1cccc(NC(=O)c2ccc([N+](=O)[O-])s2)n1	-	-	-	-	0	-	-
CCCn1c(=N)n(CC(O)COc2ccc(C)cc2)c2ccccc21 (stereo not given)	-	-	-	-	0	-	-
O=C(O)c1cc(-c2cccc(Cl)c2)nc2nc(N3CCCCC3)sc12	0	0	63	0	0	0	-	Lmaj promast 1uM=0
Cc1ccc(S(=O)(=O)/N=C2/C=C(Sc3ncn[nH]3)C(=O)c3ccccc32)cc1	0	120	100	0	120	0	12	PfGluPho conf=103;Diaph ctr 10uM=89;Diaphorase 30uM=93
CCCCn1c(NC(=O)c2ccccc2Cl)c(C#N)c2nc3ccccc3nc21	0	311	0	0	0	0	0

Screening data deposited in PubChem BioAssay by several laboratories.
